The structures appear in SMILES notation.

Consider ten compounds from ChEMBL document CHEMBL4257525, “Synthesis and biological evaluation of new 3-amino-2-azetidinone derivatives as anti-colorectal cancer agents” (Medchemcomm, 2018).

Test system in one test: not listed separately
Description: Inhibition of porcine brain tubulin polymerization measured for 15 mins by spectrophotometric method. More on the design: species or system Sus scrofa.
Details: not given
The essentials: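 Lyophilized purified tubulin resuspended at 2.5 mg mL-1 in assembly buffer (80 mM PIPES pH 6.9, 1 mM MgCl2, 2 mM EGTA, 10% glycerol), mixed with 1 mM GTP and varying compound concentrations; 0.2% v/v DMSO vehicle control. Assembly read at 340 nm, 37 °C. IC50 = concentration inhibiting polymerization by 50%, from four-parameter logistic fit.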
Take `COc1ccc([C@H]2[C@H](NC(C)=O)C(=O)N2c2cc(OC)c(OC)c(OC)c2)cc1O` (relative stereo): the IC50 worked out at 5050 nM.

For another test, the system named is SW48. Put plainly: Antiproliferative activity against human SW48 cells after 72 hrs by MTT assay. It is filed as functional, cell-based. To be noted: SW48, 72 h. The gist of the method: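 SW48 colorectal adenocarcinoma cells grown in RPMI-1640 with 10% FBS, 2 mM L-glutamine and penicillin/streptomycin at 37 °C, 5% CO2. 8000 cells per well exposed to a range of compound concentrations (in DMSO) for 72 h. MTT then added for 2 h at 37 °C, formazan solubilized, absorbance read at 570 nm. Triplicates in three independent experiments. IC50 from a four-parameter logistic fit against 0.1% DMSO controls.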
As to `COc1ccc([C@H]2[C@H](NC(=O)c3ccc(Cl)cc3)C(=O)N2c2cc(OC)c(OC)c(OC)c2)cc1O`, the IC50 came out at 271 nM. On the same count and under the same terms, next, `COc1ccc(C(=O)N[C@@H]2C(=O)N(c3cc(OC)c(OC)c(OC)c3)[C@H]2c2ccc(OC)c(O)c2)cc1` (relative stereo): 108 nM. On the same count and under the same terms, the result for `COc1ccc([C@H]2[C@H](NC(=O)[C@H](C)N)C(=O)N2c2cc(OC)c(OC)c(OC)c2)cc1O` (relative stereo) reads 90.6 nM; that for `COc1ccc([C@H]2[C@H](NC(=O)C3CCCCC3)C(=O)N2c2cc(OC)c(OC)c(OC)c2)cc1O` (relative stereo), 244 nM. On the same count and under the same terms, next, `COc1ccc([C@H]2[C@H](NC(C)=O)C(=O)N2c2cc(OC)c(OC)c(OC)c2)cc1O` (relative stereo): 14 nM.

The compound `COc1ccc([C@H]2[C@H](NC(=O)c3cc(OC)c(OC)c(OC)c3)C(=O)N2c2cc(OC)c(OC)c(OC)c2)cc1O` (relative stereo) had an IC50 of 564 nM. Still for that read-out and setting: next, `COc1ccc([C@H]2[C@H](NC(=O)Cc3c[nH]c4ccccc34)C(=O)N2c2cc(OC)c(OC)c(OC)c2)cc1O` (relative stereo): 49.4 nM; `COc1ccc([C@H]2[C@H](NC(=O)c3ccc4ccccc4c3)C(=O)N2c2cc(OC)c(OC)c(OC)c2)cc1O` (relative stereo): 220 nM; `COc1ccc([C@H]2[C@H](NC(=O)c3ccc(F)cc3)C(=O)N2c2cc(OC)c(OC)c(OC)c2)cc1O` (relative stereo): 384 nM. Take `COc1ccc([C@H]2[C@H](NC(=O)c3ccco3)C(=O)N2c2cc(OC)c(OC)c(OC)c2)cc1O` (relative stereo): the IC50 is 18.6 nM.
